Source: ChEMBL document CHEMBL1121556, “Structure-activity relationships in a series of newly synthesized 1-amino-substituted ellipticine derivatives” (J Med Chem, 1980)
Starred links: 1 amine or outer side, 2 acyl side, 3 side chain; linkers in the order of their positions; H or OH if unused. Positions of bridges follow the written chain, without caps; N, C: chain ends. Non-standard residues stand in square brackets, D forms with d. Residues, ends and D or L forms follow the SMILES beside them. Chains are numbered I, II in the order given. Actinocin(1to9) = Cc1c2oc3c(C)ccc(C(=O)[*:2])c3nc-2c(C(=O)[*:1])c(N)c1=O; NMeV = CN[C@H](C(=O)O)C(C)C; Sar = CNCC(=O)O

Columns and labels:
[1] = test system: Mus musculus; assay: In vivo acute toxicity (nonlethal dose) against mice by intravenous administration; assay type: organism-based
How it was run: (§1)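 Mice (ICFW, C3H or B6D2 F1; 6-8 weeks; 22-24 g) in five groups of six. Drug dissolved in acidified saline (equimolar acetic acid) and given as a single ip or iv dose of 2, 5, 10, 25 or 50 mg/kg. Mortality observed over 30 days to set the lethal dose (LD100) and the highest nonlethal dose (LD0).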

[2] = test system: Mus musculus; assay: In vivo acute toxicity (nonlethal dose) against mice by intraperitoneal administration; assay type: organism-based; conditions: ip; how it was run: as §1
[3] = test system: Mus musculus; assay: In vivo acute toxicity (lethal dose) against mice by intraperitoneal administration; assay type: organism-based; conditions: ip; how it was run: as §1
[4] = test system: Friend leukemia cells (Mus musculus); assay: In vitro concentration required for growth inhibition of murine Friend leukemia cell; conditions: read-out: ID50 (the source's name)
[5] = test system: Mus musculus; assay: In vivo acute toxicity (lethal dose) against mice by intravenous administration; assay type: organism-based; how it was run: as §1
[6] = test system: Mus musculus; assay: In vivo antitumor activity on L1210 leukemia cells at the dose 15 mg/kg administered intraperitoneally 1 day after 10 e5 L1210 leukemia cells and range of deaths; assay type: functional; conditions: route intraperitoneal
[7] = test system: Mus musculus; assay: In vivo evaluation of antitumor activity on L1210 leukemia cells at the dose 15 mg/kg administered intraperitoneally 1 day after 10 e5 L1210 leukemia cells and increase in life span; assay type: functional; conditions: L1210, ip, 24 h, route intraperitoneal
[8] = test system: Mus musculus; assay: In vivo evaluation of antitumor activity on L1210 leukemia cells at the dose 15 mg/kg administered intraperitoneally 1 day after 10 e5 L1210 leukemia cells and Mean survival time; assay type: functional; conditions: route intraperitoneal
[9] = test system: Mus musculus; assay: In vivo antitumor activity on L1210 leukemia cells at the dose 2.5 mg/kg administered intraperitoneally 1 day after 10 e5 L1210 leukemia cells and range of deaths; assay type: functional; conditions: route intraperitoneal
[10] = test system: Mus musculus; assay: In vivo evaluation of antitumor activity on L1210 leukemia cells at the dose 2.5 mg/kg administered intraperitoneally 1 day after 10 e5 L1210 leukemia cells and increase in life span; assay type: functional; conditions: L1210, ip, 24 h, route intraperitoneal
[11] = test system: Mus musculus; assay: In vivo leukemia cells at the dose 2.5 mg/kg administered intraperitoneally 1 day after 10 e5 L1210 leukemia cells and Mean survival time; assay type: functional; conditions: route intraperitoneal
[12] = test system: Mus musculus; assay: In vivo evaluation for the antitumor activity on L1210 leukemia cells at the dose 15 mg/kg administered intraperitoneally estimated as Mean survival time; assay type: functional; conditions: route intraperitoneal
[13] = test system: Mus musculus; assay: In vivo antitumor activity on L1210 leukemia cells at the dose 15 mg/kg administered intraperitoneally estimated as range of deaths; assay type: functional; conditions: route intraperitoneal
[14] = test system: Nucleic Acid; assay: B app constant towards DNA; assay type: nucleic-acid assay; conditions: Bos taurus
How it was run: (§2)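 Association constants for DNA binding were derived from absorption changes of calf thymus DNA at 6 × 10^-7 M, expressed as mononucleotide concentration. The buffer was 50 mM Tris-HCl, pH 7.4, with 0.1 M NaCl.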

[15] = test system: Mus musculus; assay: In Vivo antitumor activity on grafted tumor friend cells at the dose 20 mg/kg and decrease in intravenous 10 e 6 cells and median survival time; assay type: functional
How it was run: (§3)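 Friend tumor cells, 10^6, injected iv into syngeneic mice. Mice randomized in groups of 16. Drug dissolved in acidified saline (equimolar acetic acid) and given as a single iv dose 3 days after inoculation. Median survival time recorded. %ILS = (treated median survival − control median survival)/control median survival × 100.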

[16] = test system: Mus musculus; assay: In Vivo evaluation for the antitumor activity on grafted tumor friend cells at the dose 20 mg/kg and Increase in the life span was determined; assay type: functional; how it was run: as §3
[17] = test system: Nucleic Acid; assay: Apparent association constant towards DNA at concentration of 10e-7/M; assay type: nucleic-acid assay; conditions: Bos taurus; how it was run: as §2
[18] = test system: Mus musculus; assay: In vivo evaluation for the antitumor activity on L1210 leukemia cells at the dose 15 mg/kg administered intraperitoneally estimated as increase in life span; assay type: functional; conditions: L1210, ip, route intraperitoneal
[19] = test system: Nucleic Acid; assay: Apparent association constant towards DNA at concentration of […].; assay type: nucleic-acid assay; conditions: Bos taurus; how it was run: as §2
[20] = test system: Mus musculus; assay: In vivo antitumor activity on L1210 leukemia cells at the dose 10 mg/kg administered intraperitoneally 1 day after 10 e5 L1210 leukemia cells and range of deaths; assay type: functional; conditions: route intraperitoneal
[21] = test system: Mus musculus; assay: In vivo evaluation of antitumor activity on L1210 leukemia cells at the dose 10 mg/kg administered intraperitoneally 1 day after 10 e5 L1210 leukemia cells and increase in life span; assay type: functional; conditions: L1210, ip, 24 h, route intraperitoneal
[22] = test system: Mus musculus; assay: In vivo evaluation of antitumor activity on L1210 leukemia cells at the dose 10 mg/kg administered intraperitoneally 1 day after 10 e5 L1210 leukemia cells and Mean survival time; assay type: functional; conditions: route intraperitoneal
[23] = test system: Nucleic Acid; assay: Apparent association constant towards DNA at concentration of 10e-7/M.; assay type: nucleic-acid assay; conditions: Bos taurus; how it was run: as §2

| SMILES | LD0 [2] [mg/kg] | LD100 [3] [mg/kg] | IC50 [4] [µM] | also measured |
| --- | --- | --- | --- | --- |
| COc1ccc2[nH]c3c(C)c4ccnc(NCCCN5CCN(CCCN)CC5)c4cc3c2c1 | 25 | 50 | 0.2 | LD0 [1]: < 1 mg/kg; LD100 [5]: 2.5 mg/kg |
| CCN(CC)CCCC(C)Nc1nccc2c(C)c3[nH]c4ccc(OC)cc4c3cc12 (centres undefined) | 1.5 | 30 | 0.5 | Range of deaths [6]: 14 days; ILS at 15 mg/kg [7]: 8.7%; MST [8]: 12.5 days |
| COc1ccc2[nH]c3c(C)c4cc[n+](C)c(N(C)C)c4cc3c2c1 |  |  | > 100 |  |
| Cc1c2oc3c(C)ccc(C(=O)N[C@@H]4C(=O)N[C@H](C(C)C)C(=O)N5CCC[C@H]5C(=O)N(C)CC(=O)N(C)[C@@H](C(C)C)C(=O)O[C@@H]4C)c3nc-2c(C(=O)N[C@@H]2C(=O)N[C@H](C(C)C)C(=O)N3CCC[C@H]3C(=O)N(C)CC(=O)N(C)[C@@H](C(C)C)C(=O)O[C@@H]2C)c(N)c1=O [DACTINOMYCIN] (I: T[dV]P[Sar][NMeV] / II: T[dV]P[Sar][NMeV]; ester I:1-I:C, II:1-II:C; linker I:N-II:N via Actinocin(1to9)) |  |  | 0.001 |  |
| Cc1c2ccnc(NCCCN)c2cc2c1[nH]c1ccc(OCc3ccccc3)cc12 |  |  | 0.3 |  |
| Cc1c2ccnc(NCCN(C)C)c2cc2c1[nH]c1ccc(O)cc12 | 2.5 | 5 | 0.03 | Range of deaths [9]: 20 days; ILS at 2.5 mg/kg [10]: 26%; MST [11]: 16 days |
| COc1ccc2[nH]c3c(C)c4ccnc(NCCCn5ccnc5)c4cc3c2c1 |  |  | 0.5 |  |
| CCN(CC)CCCNc1nccc2c(C)c3[nH]c4ccc(OC)cc4c3c(C)c12 [RETELLIPTINE] | 15 | 60 | 0.3 | LD0 [1]: 20 mg/kg; MST [12]: 25 days; Range of deaths [13]: 35 days; Bapp [14]: 0.16; MST [15]: 10.6 days; ILS at 20 mg/kg [16]: 24.7%; K app [17]: 3.15e+07 M⁻¹; ILS at 15 mg/kg [18]: 134%; LD100 [5]: 60 mg/kg |
| COc1ccc2[nH]c3c(C)c4ccnc(NCCCN(C)C)c4cc3c2c1 |  |  | 1 | K app [19]: 3.15e+07 M⁻¹; Bapp [14]: 0.09 |
| COc1ccc2[nH]c3c(C)c4ccnc(NCCCN)c4c(C)c3c2c1 | 10 | 20 | 0.1 | Range of deaths [20]: 14 days; ILS at 10 mg/kg [21]: 14%; MST [22]: 12.2 days |
| COc1ccc2[nH]c3c(C)c4ccnc(NCCCCN)c4cc3c2c1 |  |  | 5 | K app [23]: 4e+07 M⁻¹; Bapp [14]: 0.13 |
| CCN(CC)CCCNc1nccc2c(C)c3[nH]c4ccc(OCc5ccccc5)cc4c3c(C)c12 |  |  | 1 |  |
| CCN(CCCN)CCCNc1nccc2c(C)c3[nH]c4ccc(OC)cc4c3cc12 | 5 | 15 | 0.2 |  |
